These results are taken from ChEMBL document CHEMBL4017525, “Lactam-Stapled Cell-Penetrating Peptides: Cell Uptake and Membrane Binding Properties” (J Med Chem, 2017).

Activity calls are given as the source filed them. The rule behind the calls is not given here.

In one data set the test system is Enterococcus faecalis. Nature of the data set: Antibacterial activity against Enterococcus faecalis ATCC 29212 after 22 hrs by resazurin based broth dilution assay. It is filed as functional. As to conditions: ATCC 29212, 22 h. An outline of the steps:
(§1)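 Standard broth dilution assay determining MIC against two Gram-negative and two Gram-positive strains. Values are the mean of two independent experiments.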

Another data set relates to Staphylococcus aureus. The data set is described as follows: Antibacterial activity against Staphylococcus aureus ATCC 25923 after 22 hrs by resazurin based broth dilution assay. It is filed as functional. As to conditions: ATCC 25923, 22 h. An outline of the steps: as §1
(In general: Alamar Blue is a resazurin reagent that responds to reducing activity.)

A further data set deals with Pseudomonas aeruginosa. The data set is described as follows: Antibacterial activity against Pseudomonas aeruginosa ATCC 27853 after 22 hrs by resazurin based broth dilution assay. As to conditions: ATCC 27853, 22 h. In kind it is functional. An outline of the steps:
as §1

In another data set the test system is Escherichia coli. The data set is described as follows: Antibacterial activity against Escherichia coli ATCC 25922 after 22 hrs by resazurin based broth dilution assay. In kind it is functional. The note with it: ATCC 25922, 22 h. An outline of the steps: as §1
Data set [1] can be described thus: Drug uptake in HEK293 cells at 2 uM after 4 hrs using fluorescein labeled compound by flow cytometric analysis. It is filed as ADME, cell-based. The note with it: human, hek293, 4 h. An outline of the steps: (§2)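 Adherent cells were exposed to fluorescein-labeled peptide at 2 μM for 4 h in serum-free medium. Trypan blue (0.4% end concentration) was added before flow cytometry to quench surface-bound fluorescence. Intracellular signal was normalized to carboxyfluorescein-labeled R9, as the mean ± SD of two independent experiments.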

Data set [2] can be described thus: Drug uptake in human HeLa cells at 2 uM after 4 hrs using fluorescein labeled compound by flow cytometric analysis. In kind it is ADME, cell-based. An outline of the steps: as §2
For orientation: In flow cytometry, cells or beads pass a laser one at a time.

Data set [3] deals with Lipid bilayer. Nature of the data set: Binding affinity to POPC/POPG lipid vesicles assessed as induction of membrane leakage at peptide to lipid ratio of 1:25 at transmembrane potential of -120 mV after 30 mins by spectroflurimetric analysis. An outline of the steps: (§3)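 Large unilamellar vesicles (100 nm extrusion) of POPC or POPC/POPG (3/1, mol/mol) were loaded with ANTS dye and DPX quencher, and leakage was read by fluorescence dequenching. Lipid was 50 μM and peptide 2 μM (1:25), incubated 30 min at 30 °C. For lines 6 and 8, a −120 mV potential (negative inside) was set with valinomycin and outside K+ replaced by Na+.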

Data set [4] deals with Lipid bilayer. The data set is described as follows: Binding affinity to POPC/POPG lipid vesicles assessed as induction of membrane leakage at peptide to lipid ratio of 1:25 after 30 mins by spectroflurimetric analysis. An outline of the steps: as §3
The test system of a further data set is HEK293. The data set is described as follows: Cytotoxicity against HEK293 cells at 2 uM after 4 hrs using fluorescein labeled compound by flow cytometric analysis. The note with it: human, hek293, 4 h. It is filed as cell-based.
The next data set deals with HeLa. The data set is described as follows: Cytotoxicity against human HeLa cells at 2 uM after 4 hrs using fluorescein labeled compound by flow cytometric analysis. In kind it is cell-based.
Data set [5] relates to Lipid bilayer. Nature of the data set: Binding affinity to POPC lipid vesicles assessed as induction of membrane leakage at peptide to lipid ratio of 1:25 at transmembrane potential of -120 mV after 30 mins by spectroflurimetric analysis. An outline of the steps: as §3
The test system of data set [6] is Lipid bilayer. The data set is described as follows: Binding affinity to POPC lipid vesicles assessed as induction of membrane leakage at peptide to lipid ratio of 1:25 after 30 mins by spectroflurimetric analysis. An outline of the steps:
as §3

For orientation: MIC means the lowest concentration found to suppress growth. Higher therefore signals a need for much substance. Turning to H-KLALKALKALKAALKLA-NH2, the MIC in the data set on Enterococcus faecalis turned out to be 256 µg/mL; against Staphylococcus aureus it was 16 µg/mL; against Pseudomonas aeruginosa it was 256 µg/mL; against Escherichia coli, 16 µg/mL. Moreover, the Drug uptake result in data set [1] and in [2] was “Active” throughout. Further, the result in the data set on Lipid bilayer [3] and in the data set on Lipid bilayer [4] was Active. The Activity entry with HEK293 and with HeLa was “Non-Toxic” in each case.

With H-QQRKRKIWSILAPLGTTLVKLVAGIG-NH2, the MIC in the data set on Enterococcus faecalis turned out to be 32 µg/mL; against Staphylococcus aureus, 32 µg/mL; with Pseudomonas aeruginosa it was 64 µg/mL; against Escherichia coli, 32 µg/mL. Moreover, the Drug uptake result in data set [1] and in [2] was “Active” each time. Further, the Activity with Lipid bilayer [5] was 100%; with Lipid bilayer [6], 100%; in the data set with HEK293, “Non-Toxic”; in the data set with HeLa, “Non-Toxic”.

As to `N=C(N)NCCC[C@H](NC(=O)[C@H](CCCNC(=N)N)NC(=O)[C@H](CCCNC(=N)N)NC(=O)[C@H](CCCNC(=N)N)NC(=O)[C@H](CCCNC(=N)N)NC(=O)[C@H](CCCNC(=N)N)NC(=O)[C@H](CCCNC(=N)N)NC(=O)[C@H](CCCNC(=N)N)NC(=O)[C@@H](N)CCCNC(=N)N)C(=O)O`, the Drug uptake entry in data set [1] and in data set [2] was “Active” in each case.

Regarding H-AAVLLPVLLAAP-NH2, the MIC with Enterococcus faecalis, in the data set on Staphylococcus aureus, against Pseudomonas aeruginosa and in the data set on Escherichia coli was greater than 256 µg/mL each time. The Drug uptake entry in data set [1] and in data set [2] was “Active” throughout. For the same compound, the outcome in the data set on Lipid bilayer [3] and in the data set on Lipid bilayer [4] was inactive. In addition, the Activity result with HEK293 and in the data set on HeLa was “Non-Toxic” in each case.

For the compound H-PLILLRLLRGQF-NH2, the MIC in the data set on Enterococcus faecalis is 64 µg/mL; in the data set on Staphylococcus aureus, 16 µg/mL; against Pseudomonas aeruginosa, greater than 256 µg/mL; in the data set with Escherichia coli it was 256 µg/mL. Moreover, the Drug uptake entry in data set [1] and in data set [2] was “Active” each time. Besides, the outcome in the data set on Lipid bilayer [3] and in the data set on Lipid bilayer [4] was Active. In addition, the Activity result with HEK293 and in the data set with HeLa was “Non-Toxic” in each case.
